Assay results reported in ChEMBL document CHEMBL1158835, “Hirsutane sesquiterpenes from the fungus Lentinus connatus BCC 8996” (J Nat Prod, 2005).
≈ marks a conversion by molar mass, not a printed value.

Experiments:
[1] = test system: Plasmodium falciparum; assay: Antimalarial activity against multidrug-resistant Plasmodium falciparum K1 after 42 hrs by [3H]hypoxanthine uptake; format: functional, organism-based
Summary of the method: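 Microculture radioisotope method following Desjardins; growth of multidrug-resistant K1 parasites read as in vitro [3H]-hypoxanthine uptake. IC50 = concentration giving 50% reduction in parasite growth. Dihydroartemisinin run as standard.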

[2] = test system: NCI-H187; assay: Cytotoxicity against human NCI-H187 cells by SRB assay; format: functional, cell-based
Summary of the method: (§1)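 Colorimetric (Skehan) cytotoxicity assay on KB human epidermoid carcinoma, BC human breast cancer, NCI-H187 human small cell lung cancer, and Vero African green monkey kidney […] cells. Ellipticine served as the reference substance. Activity is expressed as IC50.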

[3] = test system: KB; assay: Cytotoxicity against human KB cells by SRB assay; format: functional, cell-based; summary of the method: as §1
[4] = test system: Vero; assay: Cytotoxicity against african green monkey Vero cells by SRB assay; format: cell-based; conditions: Chlorocebus sabaeus; summary of the method: as §1
[5] = Cytotoxicity against human BC cells by SRB assay; format: functional, cell-based; summary of the method: as §1

Structure (SMILES)	IC50 [1] [µg/mL]	IC50 [2] [µg/mL]	IC50 [3] [µg/mL]	IC50 [4] [µg/mL]	IC50 [5] [µg/mL]
COc1ccc2c(c1)C(=O)CC(C)(C)O2	> 20	> 20	> 20	> 50	> 20
C[C@H]1[C@@H](O)O[C@@H]2O[C@@]3(C)CC[C@H]4[C@H](C)CC[C@@H]1[C@@]24OO3 [ARTENIMOL]	0.0018 (≈ 0.00633 µM)	–	–	–	–
CC1=C(O)C(=O)[C@]2(O)C[C@H]3CC(C)(C)[C@H](O)[C@H]3[C@]12C [CONNATUSIN A]	> 20	> 20	> 20	> 50	> 20
CC1(C)C[C@@H]2CC3=CC(=O)[C@@](O)(CO)[C@@]3(C)[C@@H]2[C@H]1O [CONNATUSIN B]	> 20	> 20	> 20	> 50	> 20
Cc1c2ccncc2c(C)c2c1[nH]c1ccccc12 [ELLIPTECINE]	–	0.32 (≈ 1.3 µM)	0.21 (≈ 0.853 µM)	–	0.27 (≈ 1.1 µM)
C=C1[C@@H](O)[C@H]2O[C@]23C[C@H]2CC(C)(C)[C@H](O)[C@H]2[C@]13C [HYPNOPHILIN 1]	3.1 (≈ 12.4 µM)	0.67 (≈ 2.68 µM)	> 20	1.1 (≈ 4.39 µM)	> 20
C=C1C(=O)[C@H]2O[C@]23C[C@H]2CC(C)(C)[C@H](O)[C@H]2[C@]13C [HYPNOPHILIN]	> 20	> 20	> 20	> 50	> 20
CC(C)=C[C@@H](O)C1=CC(=O)[C@@H]2O[C@@H]2C1=O [PANEPOXYDIONE]	2.1 (≈ 10.1 µM)	0.22 (≈ 1.06 µM)	0.8 (≈ 3.84 µM)	0.2 (≈ 0.961 µM)	0.8 (≈ 3.84 µM)
CC(C)=C[C@H](O)C1=C[C@@H](O)[C@@H]2O[C@@H]2C1=O [PANEPOXYDONE]	3.4 (≈ 16.2 µM)	0.66 (≈ 3.14 µM)	1.9 (≈ 9.04 µM)	0.9 (≈ 4.28 µM)	2.9 (≈ 13.8 µM)
